This is a sample that favours compounds with a hit; in the whole collection about 1.3% have one here.
MT1-MMP act inh: MT1-MMP (human) activation inhibition; P50281; HT1080 RFP-PRO-GFP cells, GFP/RFP ratio fluorescence, overnight; percent of plate control window, DMSO zero; GFP/RFP ratio change, % at 20 µM; hit rate 0.061% among 360,000; AID 651647;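 active = GFP/RFP ratio change of at least 30% with cell ATP level not reduced by more than half and red fluorescence within 50% of control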
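system = RFP-PRO-GFP reporter HT1080 cells | dosing = 20 µM single dose, 1% DMSO | timing = overnight cell settling, then overnight compound exposure, 37 °C, 5% CO2 | read-out basis = GFP/RFP fluorescence ratio | controls = DMSO and RFP-L50D-GFP cell wells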
H9c2 TAG inh: inhibitors of triacylglycerol accumulation; H9c2 cells, Nile Red lipid (TAG) fluorescence; cells loaded with 200 µM oleic acid; inhibition, % at 12.5 µM; hit rate 0.66% among 230,000; AID 651582;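 active = pattern-corrected inhibition of lipid staining of at least 50% with the nuclear-stain viability signal not falling by more than 50%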;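 note: 0% = DMSO wells and 100% = triacsin C control wells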
HGIII-sPLA2 inh: Inhibits HGIII-sPLA2 liposome hydrolysis, primary screen; QFRET BODIPY PC-A2 liposome hydrolysis, fluorescence; AID 743126; Q9NZ20; hit rate 0.56% among 370,000; inhibition, % at 12.2 µM;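 active = inhibition above mean plus 3 SD of compounds lying within the high and low control bounds, cut at about 19% in these data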;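 note: 0% = median of test compound wells and 100% = no enzyme DMSO wells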
Target sequence (Q9NZ20 whole entry, looked up): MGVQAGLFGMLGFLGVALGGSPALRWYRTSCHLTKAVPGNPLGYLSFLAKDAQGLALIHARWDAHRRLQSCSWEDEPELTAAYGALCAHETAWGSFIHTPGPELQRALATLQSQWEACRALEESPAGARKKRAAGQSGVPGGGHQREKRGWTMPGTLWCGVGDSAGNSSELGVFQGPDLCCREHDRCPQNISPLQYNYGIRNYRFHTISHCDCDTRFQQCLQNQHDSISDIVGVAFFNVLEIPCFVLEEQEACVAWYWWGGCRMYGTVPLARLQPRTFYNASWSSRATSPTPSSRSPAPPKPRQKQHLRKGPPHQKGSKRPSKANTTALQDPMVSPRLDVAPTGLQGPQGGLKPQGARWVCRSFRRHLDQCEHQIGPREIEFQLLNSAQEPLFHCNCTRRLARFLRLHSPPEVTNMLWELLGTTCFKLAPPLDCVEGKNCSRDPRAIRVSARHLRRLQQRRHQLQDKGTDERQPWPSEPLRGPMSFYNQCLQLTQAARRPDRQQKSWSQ
Efflux pump inh: inhibitors of Candida antifungal efflux pumps expressed in yeast. S. cerevisiae Candida pump triplex, Nile Red efflux. AID 485275. inhibition, % at 10 µM. hit rate 0.44% among 330,000;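 active = plate passing quality check with inhibition over a set limit, or well fluorescence over plate mean plus 4 SD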;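 note: Nile Red retained in pooled yeast measured as flow cytometry median fluorescence; 0% = buffer negative control and 100% = Enniatin B positive control; higher means more Nile Red kept so more efflux inhibition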
TAG conf: triacylglycerol accumulation inhibition, confirmation; H9c2 lipid accumulation, Nile Red fluorescence; cells loaded with 200 µM oleic acid; hit rate 71% among 990; shares compounds with H9c2 TAG inh; AID 651629; inhibition, % at 12.5 µM;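 active = mean inhibition across replicates of 40% or more; inactive = mean inhibition below 40%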;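 note: plate controls were DMSO only wells for no effect and Triacsin C treated wells for full effect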
The depositor's hits bear a star.

Results for O=C(CCc1nnc(-c2ccsc2)o1)N1CCCCC1CCn1ccnc1 (configuration not stated) ?
MT1-MMP act inh: 4; H9c2 TAG inh: 12; HGIII-sPLA2 inh: -3; Efflux pump inh: 0

Results for Cc1ccc(-c2cc(C(F)F)n3ncc(C(=O)N4CCCc5ccccc54)c3n2)cc1 ?
MT1-MMP act inh: -3; H9c2 TAG inh: 60*; HGIII-sPLA2 inh: 0; Efflux pump inh: 0; TAG conf: 30

How did O=C(N/N=C/c1cc([N+](=O)[O-])ccc1N1CCNCC1)c1ccc([N+](=O)[O-])cc1 do in these assays?
MT1-MMP act inh: -14; H9c2 TAG inh: 4; HGIII-sPLA2 inh: 0; Efflux pump inh: 0

Results for C[C@H](CO)N1C[C@H](C)[C@H](CN(C)S(=O)(=O)c2ccc(Cl)cc2)OCc2ccccc2-c2c(n(C)c3ccccc23)C1=O ?
MT1-MMP act inh: -11; H9c2 TAG inh: 51*; HGIII-sPLA2 inh: -25; TAG conf: 80*

What do the screens show for `c1ccc(OCCNc2nc(NCC3CC3)nc3cc(-c4ccccc4)sc23)cc1`?
MT1-MMP act inh: -17; H9c2 TAG inh: 57*; HGIII-sPLA2 inh: -11; TAG conf: 41*

What do the screens show for `Cc1cc2nc(-c3cccc(Br)c3)c(CC3CCCCC3)n2c(C)c1Br`?
MT1-MMP act inh: -3; HGIII-sPLA2 inh: 6

Results for O=C(c1ccoc1)N1CCN(c2cc(-c3cccnc3)nc3cc(-c4cccc(Cl)c4)nn23)CC1 ?
MT1-MMP act inh: -7; H9c2 TAG inh: 52*; HGIII-sPLA2 inh: -1; TAG conf: 41*

Results for Cc1onc(-c2ccccc2)c1C(=O)Nc1ccccc1N1CCOCC1 ?
MT1-MMP act inh: 2; H9c2 TAG inh: -27; HGIII-sPLA2 inh: -5; Efflux pump inh: 0

Results for Cc1c(C(=O)Nc2c(F)cccc2F)sc2ncn(CC(=O)N3CCCCC3)c(=O)c12 ?
MT1-MMP act inh: 1; HGIII-sPLA2 inh: -4; Efflux pump inh: 0

What do the screens show for `O=C(CN(CC1CCCO1)S(=O)(=O)c1ccc(S(=O)(=O)NC2CC2)cc1)Nc1ccccc1` (configuration not stated)?
MT1-MMP act inh: -3; H9c2 TAG inh: 51*; HGIII-sPLA2 inh: -23; Efflux pump inh: 0; TAG conf: 38

How did CSCC[C@H](NC(=O)CCNC(C)=O)c1nc2ccccc2[nH]1 do in these assays?
MT1-MMP act inh: 1; H9c2 TAG inh: 5; HGIII-sPLA2 inh: 6; Efflux pump inh: 0

What do the screens show for `O=C(N/N=C/c1ccc(Cl)cc1)c1sccc1OCc1ccc(F)cc1`?
MT1-MMP act inh: 13; H9c2 TAG inh: 50*; HGIII-sPLA2 inh: -6; Efflux pump inh: 0; TAG conf: 54*

What do the screens show for `CCOc1ccc(NC(=O)CN(C)C(=O)c2cc(-c3ccc(OC)cc3)nc3ccccc23)cc1OCC`?
MT1-MMP act inh: -10; H9c2 TAG inh: 53*; HGIII-sPLA2 inh: -21; Efflux pump inh: 0; TAG conf: 63*

What do the screens show for `COc1cc(CNC(=O)Nc2nc(C(N)Cc3ccc(C(F)(F)F)cc3)cs2)cc(OC)c1OC` (configuration not stated)?
MT1-MMP act inh: -7; H9c2 TAG inh: 76*; HGIII-sPLA2 inh: -4; TAG conf: 88*

Results for Cc1nc(C(=O)Nc2ccccc2Cl)cc2c1[nH]c1ccccc12 ?
MT1-MMP act inh: -3; H9c2 TAG inh: 75*; HGIII-sPLA2 inh: -4; Efflux pump inh: 0; TAG conf: 55*

What do the screens show for `CCCn1c(=O)c(C(=O)NNC(=O)c2ccccc2[N+](=O)[O-])c(O)c2ccccc21`?
MT1-MMP act inh: 1; H9c2 TAG inh: -2; HGIII-sPLA2 inh: 14; Efflux pump inh: 0

What do the screens show for `COC(=O)CC1C(=O)NCCN1C(=O)c1ccc(S(=O)(=O)N2CCOCC2)cc1` (configuration not stated)?
MT1-MMP act inh: 1; H9c2 TAG inh: 61*; HGIII-sPLA2 inh: -2; Efflux pump inh: 0; TAG conf: 7

How did Cc1ccc(NC(=O)c2nc[nH]c2C(=O)NCCCNC(=O)c2[nH]cnc2C(=O)Nc2ccc(C)cc2)cc1 do in these assays?
MT1-MMP act inh: -3; H9c2 TAG inh: 47; Efflux pump inh: 0

What do the screens show for `Cc1nn(-c2ccccc2)c(Cl)c1/C=N/NC(N)=O`?
MT1-MMP act inh: 3; H9c2 TAG inh: 4; HGIII-sPLA2 inh: 5; Efflux pump inh: 0

What do the screens show for `CCC(C)NCCOCCOc1ccc(Cl)c(C)c1C` (configuration not stated)?
MT1-MMP act inh: -2; H9c2 TAG inh: 13; HGIII-sPLA2 inh: 2; Efflux pump inh: 0

What do the screens show for `CNC(=S)N/N=C(\C)c1ccc(Cl)c(Cl)c1`?
MT1-MMP act inh: 4; H9c2 TAG inh: 9; HGIII-sPLA2 inh: 10; Efflux pump inh: 0

How did Cc1ccc(S(=O)(=O)N2CCCCC2)cc1NC(=O)Cn1ncc(Cl)c(Cl)c1=O do in these assays?
MT1-MMP act inh: 4; H9c2 TAG inh: 48; HGIII-sPLA2 inh: -6; Efflux pump inh: 0

What do the screens show for `O=C(COc1ccc(Br)cc1)NCCNC(=O)c1ccccn1`?
MT1-MMP act inh: -2; H9c2 TAG inh: 2; HGIII-sPLA2 inh: 4; Efflux pump inh: 0

How did O=C(CN1C(=O)CSc2ccccc21)NC1CCCC1 do in these assays?
MT1-MMP act inh: 1; HGIII-sPLA2 inh: 6; Efflux pump inh: 0

Results for CC(C)CC(N)c1csc(NC(=O)Nc2ccccc2Cc2ccccc2)n1 (configuration not stated) ?
MT1-MMP act inh: -6; H9c2 TAG inh: 114*; HGIII-sPLA2 inh: 19; TAG conf: 69*

What do the screens show for `O=C(Nc1nccs1)c1ccc2ccccc2n1`?
MT1-MMP act inh: 3; HGIII-sPLA2 inh: 5; Efflux pump inh: 0

Results for CN(C)CCCn1c(SCC(=O)Nc2nc(-c3cccc(Br)c3)cs2)nc2ccccc2c1=O ?
MT1-MMP act inh: -4; H9c2 TAG inh: 79*; HGIII-sPLA2 inh: 4; Efflux pump inh: 0; TAG conf: 67*

Results for O=C(c1ccoc1)N1CCN(c2cc(-c3ccccc3)nc3cc(-c4ccc(Br)cc4)nn23)CC1 ?
MT1-MMP act inh: -3; H9c2 TAG inh: 75*; HGIII-sPLA2 inh: -4; TAG conf: 65*

What do the screens show for `O=C(c1ccco1)N1CCN(c2ccc(F)cc2)CC1`?
MT1-MMP act inh: -1; HGIII-sPLA2 inh: -2; Efflux pump inh: 0

How did O=C(Nc1ccc(S(=O)(=O)N2CCCC2)cc1)C1CC(=O)N(c2ccc(F)cc2)C1 (configuration not stated) do in these assays?
MT1-MMP act inh: 1; HGIII-sPLA2 inh: -10; Efflux pump inh: 0

Results for O=C(N=Nc1c(O)[nH]c2ccccc12)Nc1ccccc1 ?
MT1-MMP act inh: 4; H9c2 TAG inh: 6; HGIII-sPLA2 inh: 4

Screening data deposited in PubChem by several laboratories.
